{"source": "paper PMC7985749", "about": "(CNS Drugs, 2021)", "assay_type_in_all_cases": "in vivo, human", "key": {"[1]": {"experiment": "Plasma pharmacokinetics, single ascending dose", "details": "male, human, plasma, po"}, "[2]": {"experiment": "Adverse events / TEAEs, older adult"}, "[3]": {"test_system": "platelet levels", "experiment": "Platelet levels", "outline": "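Young volunteers took the test compound or placebo orally once daily for 5 days, 0.2–4 mg/day; older adults took 2.5 mg/day. Platelets were counted in hematology safety blood samples at preset timepoints through 264 h and at follow-up, as % change from baseline. The MID limit included >50% platelet drop or grade ≥1 thrombocytopenia in >50% of active, not placebo, subjects. EC50 and EC80 came from a nonlinear exposure–response fit.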"}, "[4]": {"experiment": "Adverse events / TEAEs, MAD cohort"}, "[5]": {"details": "Elderly cohort, active treatment, 5 days, n = 3"}}, "data": [{"smiles": "Nc1nnc(CN[C@@H]2C[C@H]2c2ccc(OCc3ccccc3)cc2)o1", "note": "[vafidemstat]", "values": [{"measurement": "AUC(0-inf)", "setting": "[1]; 2.5 mg", "value": 438, "unit": "ng·h/mL"}, {"measurement": "AUC(0-t)", "setting": "[1]; 2.5 mg", "value": 402, "unit": "ng·h/mL"}, {"measurement": "Cmax", "setting": "[1]; 2.5 mg", "value": 18.8, "unit": "ng/mL"}, {"measurement": "Tmax", "setting": "[1]; 2.5 mg", "value": 1.58, "unit": "h"}, {"measurement": "Vd/F", "setting": "[1]; 2.5 mg", "value": 203, "unit": "L"}, {"measurement": "half-life", "setting": "[1]; 2.5 mg", "value": 25, "unit": "h"}, {"measurement": "AUC(0-inf)", "setting": "[1]; 4 mg", "value": 568, "unit": "ng·h/mL"}, {"measurement": "AUC(0-t)", "setting": "[1]; 4 mg", "value": 550, "unit": "ng·h/mL"}, {"measurement": "Cmax", "setting": "[1]; 4 mg", "value": 38, "unit": "ng/mL"}, {"measurement": "Tmax", "setting": "[1]; 4 mg", "value": 1.71, "unit": "h"}, {"measurement": "Vd/F", "setting": "[1]; 4 mg", "value": 204, "unit": "L"}, {"measurement": "half-life", "setting": "[1]; 4 mg", "value": 20, "unit": "h"}, {"measurement": "Number of TEAEs (% of total TEAEs): Asthenia", "setting": "[2]; [5]", "value": "1 (4.8) n (%)"}, {"measurement": "Number of TEAEs (% of total TEAEs): Blunted effect", "setting": "[2]; [5]", "value": "1 (4.8) n (%)"}, {"measurement": "Number of TEAEs (% of total TEAEs): Feeling cold", "setting": "[2]; [5]", "value": "1 (4.8) n (%)"}, {"measurement": "Number of TEAEs (% of total TEAEs): Gait disturbance", "setting": "[2]; [5]", "value": "1 (4.8) n (%)"}, {"measurement": "Number of TEAEs (% of total TEAEs): Headache", "setting": "[2]; [5]", "value": "3 (14.3) n (%)"}, {"measurement": "Number of TEAEs (% of total TEAEs): Musculoskeletal stiffness", "setting": "[2]; [5]", "value": "1 (4.8) n (%)"}, {"measurement": "Number of TEAEs (% of total TEAEs): Palpitations", "setting": "[2]; [5]", "value": "1 (4.8) n (%)"}, {"measurement": "Number of TEAEs (% of total TEAEs): Total", "setting": "[2]; [5]", "value": "10 (47.6) n (%)"}, {"measurement": "Number of TEAEs (% of total TEAEs): Vertigo", "setting": "[2]; [5]", "value": "1 (4.8) n (%)"}, {"measurement": "Number of treatment-related TEAEs", "setting": "[2]; MAD stage in older adult volunteers, with vafidemstat", "value": 10}, {"measurement": "Maximum tolerated dose", "setting": "[3]; MAD, 5 days", "value": 2.5, "unit": "mg/day"}, {"measurement": "Minimum intolerable dose (MID) as defined per protocol", "setting": "[3]; MAD, 5 days", "value": 4, "unit": "mg/day"}, {"measurement": "Platelet levels", "setting": "[3]; any SAD dose level or up to MAD dose III (1.0 mg/day)", "value": "no variations"}, {"measurement": "Platelet level drops from baseline versus exposure", "setting": "[3]; at Cmax,ss of ~ 100 ng/mL and AUCss of ~ 1000 ng·h/mL", "value": "~ 50%"}, {"measurement": "Number of AEs related to the study treatment", "setting": "[4]; MAD stage, healthy young volunteers, with vafidemstat", "value": 44}, {"measurement": "Number of TEAEs (% of total TEAEs): Asthenia", "setting": "[4]; MAD, 0.2 mg/day, n = 6", "value": "2 (3.3) n (%)"}, {"measurement": "Number of TEAEs (% of total TEAEs): Dizziness postural", "setting": "[4]; MAD, 0.2 mg/day, n = 6", "value": "1(1.6) n (%)"}, {"measurement": "Number of TEAEs (% of total TEAEs): Feeling hot", "setting": "[4]; MAD, 0.2 mg/day, n = 6", "value": "1(1.6) n (%)"}, {"measurement": "Number of TEAEs (% of total TEAEs): Headache", "setting": "[4]; MAD, 0.2 mg/day, n = 6", "value": "3 (4.9) n (%)"}, {"measurement": "Number of TEAEs (% of total TEAEs): Hematoma", "setting": "[4]; MAD, 0.2 mg/day, n = 6", "value": "1 (1.6) n (%)"}, {"measurement": "Number of TEAEs (% of total TEAEs): Muscle spasms", "setting": "[4]; MAD, 0.2 mg/day, n = 6", "value": "1(1.6) n (%)"}, {"measurement": "Number of TEAEs (% of total TEAEs): Palpitations", "setting": "[4]; MAD, 0.2 mg/day, n = 6", "value": "1 (1.6) n (%)"}, {"measurement": "Number of TEAEs (% of total TEAEs): Total", "setting": "[4]; MAD, 0.2 mg/day, n = 6", "value": "10 (16.4) n (%)"}, {"measurement": "Number of TEAEs (% of total TEAEs): Apathy", "setting": "[4]; MAD, 0.6 mg/day, n = 6", "value": "1 (1.6) n (%)"}, {"measurement": "Number of TEAEs (% of total TEAEs): Asthenia", "setting": "[4]; MAD, 0.6 mg/day, n = 6", "value": "1 (1.6) n (%)"}, {"measurement": "Number of TEAEs (% of total TEAEs): Blunted affect", "setting": "[4]; MAD, 0.6 mg/day, n = 6", "value": "2 (3.3) n (%)"}, {"measurement": "Number of TEAEs (% of total TEAEs): Daydreaming", "setting": "[4]; MAD, 0.6 mg/day, n = 6", "value": "1 (1.6) n (%)"}, {"measurement": "Number of TEAEs (% of total TEAEs): Dyspepsia", "setting": "[4]; MAD, 0.6 mg/day, n = 6", "value": "1 (1.6) n (%)"}, {"measurement": "Number of TEAEs (% of total TEAEs): Euphoric mood", "setting": "[4]; MAD, 0.6 mg/day, n = 6", "value": "1 (1.6) n (%)"}, {"measurement": "Number of TEAEs (% of total TEAEs): Feeling drunk", "setting": "[4]; MAD, 0.6 mg/day, n = 6", "value": "1 (1.6) n (%)"}, {"measurement": "Number of TEAEs (% of total TEAEs): Headache", "setting": "[4]; MAD, 0.6 mg/day, n = 6", "value": "1 (1.6) n (%)"}, {"measurement": "Number of TEAEs (% of total TEAEs): Somnolence", "setting": "[4]; MAD, 0.6 mg/day, n = 6", "value": "2 (3.3) n (%)"}, {"measurement": "Number of TEAEs (% of total TEAEs): Total", "setting": "[4]; MAD, 0.6 mg/day, n = 6", "value": "11 (18.0) n (%)"}, {"measurement": "Number of TEAEs (% of total TEAEs): Asthenia", "setting": "[4]; MAD, 1.0 mg/day, n = 6", "value": "1 (1.6) n (%)"}, {"measurement": "Number of TEAEs (% of total TEAEs): Constipation", "setting": "[4]; MAD, 1.0 mg/day, n = 6", "value": "1 (1.6) n (%)"}, {"measurement": "Number of TEAEs (% of total TEAEs): Dizziness postural", "setting": "[4]; MAD, 1.0 mg/day, n = 6", "value": "1 (1.6) n (%)"}, {"measurement": "Number of TEAEs (% of total TEAEs): Dry mouth", "setting": "[4]; MAD, 1.0 mg/day, n = 6", "value": "4 (6.5) n (%)"}, {"measurement": "Number of TEAEs (% of total TEAEs): Feeling cold", "setting": "[4]; MAD, 1.0 mg/day, n = 6", "value": "3 (4.9) n (%)"}, {"measurement": "Number of TEAEs (% of total TEAEs): Headache", "setting": "[4]; MAD, 1.0 mg/day, n = 6", "value": "2 (3.3) n (%)"}, {"measurement": "Number of TEAEs (% of total TEAEs): Nasopharyngitis", "setting": "[4]; MAD, 1.0 mg/day, n = 6", "value": "1 (1.6) n (%)"}, {"measurement": "Number of TEAEs (% of total TEAEs): Total", "setting": "[4]; MAD, 1.0 mg/day, n = 6", "value": "13 (21.3) n (%)"}, {"measurement": "Number of TEAEs (% of total TEAEs): Dry mouth", "setting": "[4]; MAD, 1.5 mg/day, n = 6", "value": "3 (4.9) n (%)"}, {"measurement": "Number of TEAEs (% of total TEAEs): Headache", "setting": "[4]; MAD, 1.5 mg/day, n = 6", "value": "2 (3.3) n (%)"}, {"measurement": "Number of TEAEs (% of total TEAEs): Salivary hypersecretion", "setting": "[4]; MAD, 1.5 mg/day, n = 6", "value": "1 (1.6) n (%)"}, {"measurement": "Number of TEAEs (% of total TEAEs): Somnolence", "setting": "[4]; MAD, 1.5 mg/day, n = 6", "value": "1 (1.6) n (%)"}, {"measurement": "Number of TEAEs (% of total TEAEs): Total", "setting": "[4]; MAD, 1.5 mg/day, n = 6", "value": "7 (11.5) n (%)"}, {"measurement": "Number of TEAEs (% of total TEAEs): Dry mouth", "setting": "[4]; MAD, 2.5 mg/day, n = 6", "value": "1 (1.6) n (%)"}, {"measurement": "Number of TEAEs (% of total TEAEs): Total", "setting": "[4]; MAD, 2.5 mg/day, n = 6", "value": "1 (1.6) n (%)"}, {"measurement": "Number of TEAEs (% of total TEAEs): Headache", "setting": "[4]; MAD, 4.0 mg/day, n = 3", "value": "2 (3.3) n (%)"}, {"measurement": "Number of TEAEs (% of total TEAEs): Total", "setting": "[4]; MAD, 4.0 mg/day, n = 3", "value": "2 (3.3) n (%)"}]}]}
